# Fh CTSL1 inh: cathepsin L1 inhibition, PFM18AAP counter-screen; AID 1906; inhibition, % at 5.96 µM; 300,000 compounds, 0.49% hits; recombinant F. hepatica cathepsin L1, Z-Leu-Arg-MCA fluorescence;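 active means inhibition above the mean of all tested compounds plus 3 SD, set per screening campaign, cut at about 17% in these data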;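 further: 0% = plate median of test compound wells and 100% = 1 µM Z-Phe-Ala-diazomethylketone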
# ARFGAP1 inh: rat ARFGAP1 inhibition; 360,000 compounds, 0.26% hits; Arfgap1-stimulated ARF1 GTP hydrolysis, GDP FP detection; AID 651572; inhibition, % at 16.5 µM;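 active means inhibition above a per-plate limit, mean inhibition of low control wells plus 3 SD, cut at about 25% in these data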;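 further: 0% = DMSO wells with enzyme and 100% = wells lacking Arfgap1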
# Target sequence (Q62848 1-136 limits assumed): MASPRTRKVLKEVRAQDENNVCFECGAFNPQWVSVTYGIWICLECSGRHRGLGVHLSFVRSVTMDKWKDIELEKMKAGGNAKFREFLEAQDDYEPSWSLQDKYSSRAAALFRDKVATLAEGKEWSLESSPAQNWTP
#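 Material: rat Arfgap1 catalytic domain, aa 1-136; also added: human ARF1(Δ1-17)-GTP substrate; compound dosing: one concentration, 16.5 µM, DMSO 1.26%; incubation: GTP hydrolysis reaction 2 h at 25 °C; measured by: Tracer-displacement fluorescence polarization with EDTA stop, 620/688 nm; evaluation: % inhibition from polarization; repeats: one replicate per compound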
# GC-A act: GC-A (human) enzyme activation; P16066; HEK293 GC-A cells, cGMP TR-FRET, EC30 ANP; 0% at EC30 ANP, 100% saturating ANP; activation, % at 10 µM; 370,000 compounds, 0.14% hits; AID 1671463; in the data active means activation above about 40%
# NPR2 activator: GC-B (human) receptor activation; P20594; HEK293-GC-B cells, CNP EC30, cGMP TR-FRET; 0% at EC30 CNP, 100% saturating CNP; activation, % at 10 µM; 370,000 compounds, 0.11% hits; AID 1920062;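 active means activation at 10 µM reaching about 35% in either raw or pattern-adjusted values, limit read from the data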
# core dimer inh: blocks dimerization of HCV core protein. TR-FRET GST/Flag-core106 dimerization, 1536-well. inhibition, % at 5 µM. 300,000 compounds, 0.33% hits;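 active means inhibition above the mean of all tested compounds plus 3 SD, set per screening campaign, cut at about 45% in these data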
#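 Assay system: Tagged HCV core106 pair (GST and Flag) | Buffer or medium: KF-containing HEPES buffer, pH 7.45, DTT, CHAPS, BSA | Also added: Eu donor and XL665 acceptor anti-tag antibodies | Dosing: One concentration, 5 µM, in 0.5% DMSO | Timing: 4 h at 22.5 °C | Technique: TR-FRET 671 and 617 nm emission | Repeats: Singlicate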
# ASAP1 GAP inh: blocks human ASAP1-stimulated Arf1 GTP hydrolysis; Q9ULH1; GDP FP detection; inhibition, % at 16.5 µM; 360,000 compounds, 0.19% hits; in the data active means inhibition above about 25%;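 further: 0% = vehicle with enzyme and substrate and 100% = no enzyme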
# Target sequence (Q9ULH1 325-724 limits assumed): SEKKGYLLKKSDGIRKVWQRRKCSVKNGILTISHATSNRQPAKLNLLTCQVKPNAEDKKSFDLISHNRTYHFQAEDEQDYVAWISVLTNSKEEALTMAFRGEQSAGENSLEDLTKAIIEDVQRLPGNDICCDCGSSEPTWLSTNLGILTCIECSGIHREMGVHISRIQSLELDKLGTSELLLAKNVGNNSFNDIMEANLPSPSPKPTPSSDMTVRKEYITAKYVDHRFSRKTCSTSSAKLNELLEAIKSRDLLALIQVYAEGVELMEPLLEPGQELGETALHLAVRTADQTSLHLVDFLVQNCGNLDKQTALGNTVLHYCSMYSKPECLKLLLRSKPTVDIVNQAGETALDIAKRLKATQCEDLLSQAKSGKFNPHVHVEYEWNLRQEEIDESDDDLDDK
# Numbers without * were called inactive; · = no result shown. Most compounds without a hit are left out; they make up all but 1.2% or so of the library.
SMILES,Fh CTSL1 inh,ARFGAP1 inh,GC-A act,NPR2 activator,core dimer inh,ASAP1 GAP inh
N[C@@H](Cc1cc(I)c(Oc2cc(I)c(O)c(I)c2)c(I)c1)C(=O)O,0,·,·,·,-40,·
CCOC(=O)C1=C(CSc2nc3c(cc2C#N)CN(C)CC3)OC(N)=C(C#N)C1c1ccncc1 (stereo not given),5,10,2,1,5,10
COc1ccc(-n2cccc2/C=C2\C(=N)N3N=C(C(C)C)SC3=NC2=O)cc1,1,-9,-4,3,24,-12
CCOC(=O)c1[nH]c(C)c(C(=O)NC2CCCC2)c1C,3,-11,3,56*,2,14
COc1ccccc1-c1ccc(Nc2ccc(C(=O)N3CCOCC3)cc2)nn1,18*,0,2,4,-7,8
O=C1Nc2ccc(Cl)cc2/C1=C/C1CC=CCC1 (stereo not given),47*,0,2,-6,-10,-6
S=C(Nc1ccc(N2CCOCC2)cc1)Nc1ccc2nc(-c3ccco3)c(-c3ccco3)nc2c1,6,7,-3,-6,83*,5
CCCCCCCCOC(=O)c1nc(Cl)c(Cl)c(N)c1Cl,4,15,-6,5,-6,-6
CCOC(=O)c1ccccc1NC(=O)c1ccc2nccnc2c1,-1,0,-7,0,54*,-9
Cc1ccc(Cn2c(=N)c(C(=O)NCc3ccco3)cc3c(=O)n4ccccc4nc32)cc1,1,2,53*,12,63*,-9
COc1cc(CN2CCNC(=O)C2CC(=O)N(C)CCCN2CCOCC2)cc(OC)c1 (stereo not given),1,0,1,9,-4,7
Cc1ccc(C(=O)COc2ccc3c(C)cc(=O)oc3c2)cc1,7,8,-1,-3,8,11
CN(C)CCCN=c1cc(-c2ccccc2)oc2ccc(Cl)cc12,·,-4,7,-15,·,-1
Cc1cccc(N2C(=O)C(Cl)=C(N3CCOCC3)C2=O)c1,28*,6,-6,-6,-2,-3
COCCCNc1ncnc2c1sc1nc(-c3ccco3)c3c(c12)CC(C)(C)OC3,6,3,29,26,3,3
CC(=O)n1c(Cl)c(NC(=O)CCl)c2ccccc21,37*,7,-2,5,-1,-8
CCCn1cc(C(CC(=O)O)C(=O)O)c2ccccc21 (stereo not given),17*,1,-2,1,3,-4
COc1ccc(NS(=O)(=O)c2cccc(C(=O)N(C)Cc3cccs3)c2)cc1,27*,6,-3,-4,-2,9
O=C(CCc1nc(-c2ccccc2F)no1)NCCc1ccc(F)cc1,·,·,2,4,·,·
CCOc1ccc(N=C2NC(=O)C(CC(=O)Nc3ccccc3)S2)cc1 (stereo not given),19*,4,-3,-2,-2,7
O=C1NC(=Nc2ccccc2)S/C1=C\C=C\c1ccco1,3,-9,-7,-6,21,-11
CC(=O)OC1c2ccccc2C(=O)N1Cc1ccccc1 (stereo not given),20*,4,0,-6,-18,-12
COc1ccc(C(=O)Nc2cccc(/C=C(\CCC(=O)O)c3nc4ccccc4s3)c2)cc1,5,4,-9,-2,64*,5
CCOc1cc(N2CCOCC2)c(OCC)cc1NC(=O)COC(=O)c1ccc([N+](=O)[O-])o1,·,5,37,37*,·,-11
O=C(CCCCCCCC(=O)c1ccccc1)c1ccccc1,-1,6,7,2,3,19
SMILES,Fh CTSL1 inh,ARFGAP1 inh,GC-A act,NPR2 activator,core dimer inh,ASAP1 GAP inh
O=C(CCc1[nH]c2ccccc2c1Sc1ccccc1)NCCO,2,12,43*,16,7,8
COc1ccccc1-n1c(SCC(=O)Nc2cc(C)on2)nc2c([nH]c3ccccc32)c1=O,-2,7,71*,0,2,3
Cn1c(=O)c2c(nc(NCC3CCCO3)n2Cc2ccccc2)n(C)c1=O (stereo not given),-1,6,28,29,-1,-17
O=C(NCCCN1CCCC1)C1CCC(=O)N1C1CCCCC1 (stereo not given),0,5,-2,2,-3,7
O=C1C2CC=C(Cl)CC2C(=O)N1CCc1ccccc1 (stereo not given),44*,-13,-5,3,8,-11
O=c1oc2ccccc2cc1-c1nc(-c2cccs2)cs1,1,16,9,-5,3,1
C=CCn1cnnc1SCC(=O)N(C)CC1COc2ccccc2O1 (stereo not given),·,-4,0,3,·,-4
Cc1ccc(C(=O)NN2CC(O)=C(c3nc(-c4cccc([N+](=O)[O-])c4)cs3)C2=N)cc1,3,-9,-1,3,54*,1
Cc1c(NC(=O)c2ccc3c(c2)C(=O)N(CC2CCCO2)C3=O)cccc1C(=O)O (stereo not given),-1,4,10,3,2,16
O=C1/C(=C\c2ccco2)SC(=S)N1C1CCCCC1,3,·,·,·,12,·
CC(C)c1cc(C(C)C)c(S(=O)(=O)N2c3ccccc3[C@@]3(Br)C[C@H]4C(=O)N[C@@H](Cc5ccccc5)C(=O)N4[C@@H]23)c(C(C)C)c1,1,·,·,·,46*,·
CCOC(=O)C1=C(N)Oc2cc(O)ccc2C1c1ccc(C)cc1 (stereo not given),1,16,49*,0,0,4
COc1ccc(NC(=O)N2CCN(CCC#N)CC2)cc1,17*,-4,-2,7,-6,-8
CCOC(=O)c1sc2nc(C)nc(NCCc3ccc(S(N)(=O)=O)cc3)c2c1C,3,-3,8,-2,9,-2
COc1ccc(CCC(=O)Nc2c(-c3ccc(N(C)C)cc3)[nH][nH]c2=O)cc1,·,-3,1,-10,·,49*
Cc1ccc(NC(=O)CCCCCNS(=O)(=O)c2ccc(C)cc2)cc1,2,9,2,-2,5,3
COc1ccc(OCc2cc(C(=O)N[C@H]3CCCCNC3=O)no2)c(Cl)c1,0,5,23,-1,6,-4
CC(C)c1ccc(/C=N/N2CCCCC2)cc1,1,-1,1,1,-3,7
Oc1ccc(/C=N/NC(=S)N2CCOCC2)cc1,17*,14,·,·,2,-2
CCC1C(=O)N=C(SCC(=O)Nc2ccccc2)NC1=O (stereo not given),-3,10,3,-6,2,0
Cc1cccc(C(C)C)c1NC(=O)CN1C(=O)NC2(CCc3ccccc32)C1=O (stereo not given),1,8,-3,4,-9,6
